From ChEMBL document CHEMBL4270537, “Design and biological evaluation of novel triaryl pyrazoline derivatives with dioxane moiety for selective BRAFV600E inhibition” (Eur J Med Chem, 2018)
Calls of active or inactive are those of the source. The calls are words filed in the database; no cut-off is given here.

Columns and labels:
A-375 [1] = test: Induction of apoptosis in human A375 cells assessed as early apoptotic cells at 5 uM after 24 hrs by Annexin V-FITC/PI staining based flow cytometry (reference value: 5.45%); assay type: functional
A-375 [2] = test: Cell cycle arrest in human A375 cells assessed as accumulation at G1 phase at 20 uM after 24 hrs by propidium iodide staining based flow cytometry (reference value: 73.6%); assay type: functional
A-375 [3] = test: Cell cycle arrest in human A375 cells assessed as accumulation at G2/M phase at 2.5 uM after 24 hrs by propidium iodide staining based flow cytometry (reference value: 5.1%); assay type: functional
A-375 [4] = test: Induction of apoptosis in human A375 cells assessed as late apoptotic cells at 2.5 uM after 24 hrs by Annexin V-FITC/PI staining based flow cytometry (reference value: 4.26%); assay type: functional
A-375 [5] = test: Effect on total MEK1/2 protein level in human A375 cells after 30 mins by Western blot analysis; assay type: ADME, cell-based; settings: a-375, 0.5 h
Method in brief: (§1)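 Western blot. Cells rinsed in cold PBS, lysed 30 min on ice in RIPA with protease inhibitors (1:100), cleared at 12,000 g, 4 °C. Protein measured by BCA, resolved by SDS-PAGE, transferred to PVDF, blocked in skim milk. Primary antibodies 1:500 overnight at 4 °C; secondary 1:5000 for 1 h at room temperature.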

A-375 [6] = test: Cell cycle arrest in human A375 cells assessed as accumulation at S phase at 5 uM after 24 hrs by propidium iodide staining based flow cytometry (reference value: 21.3%); assay type: functional
[7] = test system: Serine/threonine-protein kinase B-raf (Homo sapiens), P15056 [V600E]; test: Inhibition of BRAF V600E mutant in human A375 cells assessed as decrease in MEK1/2 phosphorylation after 30 mins by Western blot analysis; assay type: cell-based
Method in brief: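 A375 cells treated with compound at 0, 0.05, 0.1 and 0.5 µM, then PBS-rinsed and lysed in RIPA with protease inhibitors on ice for 30 min. Lysate was cleared at 12,000 g, 4 °C, and protein assayed by BCA. Samples run on SDS-PAGE and transferred to PVDF. Membranes were milk-blocked, probed with primary antibody (1:500) overnight at 4 °C, then secondary antibody (1:5000) for 1 h at room temperature.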

A-375 [8] = test: Induction of apoptosis in human A375 cells assessed as late apoptotic cells at 2 uM after 48 hrs by Annexin V-FITC/PI staining based flow cytometry (reference value: 3.61%); assay type: functional
Method in brief: (§2)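 Apoptosis time course. A375 cells in 24-well plates (about 10⁵/well) at 2 µM for 0, 24, 48 and 72 h. Harvested by trypsin, washed in PBS, stained 15 min at room temperature in the dark with Annexin V-FITC/PI, analysed by flow cytometry.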

A-375 [9] = test: Cell cycle arrest in human A375 cells assessed as accumulation at G1 phase at 2 uM after 48 hrs by propidium iodide staining based flow cytometry (reference value: 73.6%); assay type: functional
A-375 [10] = test: Cell cycle arrest in human A375 cells assessed as accumulation at S phase at 2 uM after 72 hrs by propidium iodide staining based flow cytometry (reference value: 21.3%); assay type: functional
A-375 [11] = test: Induction of apoptosis in human A375 cells assessed as late apoptotic cells at 2 uM after 24 hrs by Annexin V-FITC/PI staining based flow cytometry (reference value: 3.61%); assay type: functional; method in brief: as §2
A-375 [12] = test: Induction of apoptosis in human A375 cells assessed as viable cells at 5 uM after 24 hrs by Annexin V-FITC/PI staining based flow cytometry (reference value: 88.7%); assay type: functional; settings: A-375, 24 h, read-out: Activity
[13] = target: Serine/threonine-protein kinase B-raf (Homo sapiens, UniProt P15056); test: Inhibition of wild type BRAF in human WM1361 cells assessed as decrease in MEK1/2 phosphorylation up to 5 uM after 30 mins by Western blot analysis; assay type: cell-based
A-375 [14] = test: Induction of apoptosis in human A375 cells assessed as late apoptotic cells at 2 uM after 72 hrs by Annexin V-FITC/PI staining based flow cytometry (reference value: 3.61%); assay type: functional; method in brief: as §2
A-375 [15] = test: Cell cycle arrest in human A375 cells assessed as accumulation at G1 phase at 2 uM after 24 hrs by propidium iodide staining based flow cytometry (reference value: 73.6%); assay type: functional
A-375 [16] = test: Induction of apoptosis in human A375 cells assessed as early apoptotic cells at 20 uM after 24 hrs by Annexin V-FITC/PI staining based flow cytometry (reference value: 5.45%); assay type: functional
HT-29 = test: Antiproliferative activity against human HT-29 cells after 48 hrs by MTT assay; assay type: functional; settings: HT-29, 48 h
Method in brief: (§3)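 MTT reduction assay. Cell lines grown to log phase in DMEM with 10% FBS (A375 in DMEM with sodium pyruvate added), seeded at 10⁴ cells/well in 96-well plates. Three replicate wells per concentration, each assay run three times, GI50 averaged.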

A-375 [17] = test: Induction of apoptosis in human A375 cells assessed as early apoptotic cells at 10 uM after 24 hrs by Annexin V-FITC/PI staining based flow cytometry (reference value: 5.45%); assay type: functional
A-375 [18] = test: Antitumor activity against human A375 cells xenografted in nude mouse assessed as decrease in tumor weight at 10 mg/kg, ip administered every second day for 14 days and measured on day 15 relative to control; assay type: functional
Method in brief: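 A375 cells, 3 × 10⁶ in 0.1 mL cold PBS, injected subcutaneously into right flank of nude mice. Treatment began when tumors reached ~100 mm³; mice randomized, 5 per group. Compound suspended in olive oil, given intraperitoneally every second day for 14 days. Body weight recorded every two days; tumors excised and weighed on day 15.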

A-375 [19] = test: Induction of apoptosis in human A375 cells assessed as late apoptotic cells at 20 uM after 24 hrs by Annexin V-FITC/PI staining based flow cytometry (reference value: 4.26%); assay type: functional
A-375 [20] = test: Cell cycle arrest in human A375 cells assessed as accumulation at G2/M phase at 2 uM after 72 hrs by propidium iodide staining based flow cytometry (reference value: 5.1%); assay type: functional
A-375 [21] = test: Induction of apoptosis in human A375 cells assessed as viable cells at 2.5 uM after 24 hrs by Annexin V-FITC/PI staining based flow cytometry (reference value: 88.7%); assay type: functional; settings: A-375, 24 h, read-out: Activity
[22] = Effect on total MEK1/2 protein level in human WM1361 cells after 30 mins by Western blot analysis; assay type: ADME, cell-based; settings: 0.5 h; method in brief: as §1
[23] = Cytotoxicity against HEK293T cells assessed as decrease in cell viability after 48 hrs by MTT assay; assay type: cell-based, HEK-293T; settings: human; method in brief: as §3
A-375 [24] = test: Cell cycle arrest in human A375 cells assessed as accumulation at G1 phase at 2.5 uM after 24 hrs by propidium iodide staining based flow cytometry (reference value: 73.6%); assay type: functional
A-375 [25] = test: Induction of apoptosis in human A375 cells assessed as necrotic cells at 2 uM after 48 hrs by Annexin V-FITC/PI staining based flow cytometry (reference value: 1.55%); assay type: functional
A-375 [26] = test: Induction of apoptosis in human A375 cells assessed as late apoptotic cells at 10 uM after 24 hrs by Annexin V-FITC/PI staining based flow cytometry (reference value: 4.26%); assay type: functional
A-375 [27] = test: Cell cycle arrest in human A375 cells assessed as accumulation at G2/M phase at 2 uM after 48 hrs by propidium iodide staining based flow cytometry (reference value: 5.1%); assay type: functional

Serine/threonine-protein kinase B-raf (Homo sapiens), P15056 [V600E], sequence (P15056 whole entry V600E): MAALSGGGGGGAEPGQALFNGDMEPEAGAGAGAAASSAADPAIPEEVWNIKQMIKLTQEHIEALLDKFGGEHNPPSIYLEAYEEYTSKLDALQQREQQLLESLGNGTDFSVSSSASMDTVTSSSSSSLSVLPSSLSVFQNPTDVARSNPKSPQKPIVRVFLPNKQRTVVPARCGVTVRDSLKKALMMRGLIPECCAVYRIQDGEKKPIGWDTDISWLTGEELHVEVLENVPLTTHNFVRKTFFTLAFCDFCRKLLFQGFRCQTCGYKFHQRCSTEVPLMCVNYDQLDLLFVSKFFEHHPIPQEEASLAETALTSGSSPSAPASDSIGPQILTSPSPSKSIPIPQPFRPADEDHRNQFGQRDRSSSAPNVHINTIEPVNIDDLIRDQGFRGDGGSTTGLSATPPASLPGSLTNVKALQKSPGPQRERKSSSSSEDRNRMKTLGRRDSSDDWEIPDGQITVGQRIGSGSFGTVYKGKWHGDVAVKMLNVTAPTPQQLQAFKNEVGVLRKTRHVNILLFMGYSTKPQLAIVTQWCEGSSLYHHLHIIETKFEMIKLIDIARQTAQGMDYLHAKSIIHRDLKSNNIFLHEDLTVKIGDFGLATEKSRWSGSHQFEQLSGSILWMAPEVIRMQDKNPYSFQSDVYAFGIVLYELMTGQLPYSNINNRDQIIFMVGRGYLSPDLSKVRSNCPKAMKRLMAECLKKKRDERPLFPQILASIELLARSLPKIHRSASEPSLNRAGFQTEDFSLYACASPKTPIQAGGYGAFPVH
Serine/threonine-protein kinase B-raf, sequence (P15056 whole entry): as the sequence (P15056 whole entry V600E) above, with E600V counted along it

COc1cccc(C2=NN(C(=S)Nc3ccccc3)C(c3ccc4c(c3)OCCO4)C2)c1 (stereo not drawn) gave an Activity (A-375 [1]) of 23.4%, an Activity (A-375 [2]) of 52.8% and an Activity (A-375 [3]) of 8.2%. For the same compound, the Activity (A-375 [4]) was 5.43%, the Activity (A-375 [5]) was “Non-Toxic” and the Activity (A-375 [6]) was 28.4%. For the same compound, the inhibition [7] was “Dose-dependent effect”, the Activity (A-375 [8]) was 5.37% and the Activity (A-375 [9]) was 58.8%. It also gave an Activity (A-375 [10]) of 27.6%, an Activity (A-375 [11]) of 6.76% and a viability at 5 µM (A-375 [12]) of 65%. The inhibition [13] was “inactive”, the Activity (A-375 [14]) was 6.49% and the Activity (A-375 [15]) was 72.4%. For the same compound, the Activity (A-375 [16]) was 49.6%, the GI50 (HT-29) was 2.92 µM and the Activity (A-375 [17]) was 45%. The “fold change (FC)” value (A-375 [18]) was 2, the Activity (A-375 [19]) was 11% and the Activity (A-375 [20]) was 36.8%. For the same compound, the viability at 2.5 µM (A-375 [21]) was 74.4%, the Activity [22] was “Non-Toxic” and the GI50 at 48 h [23] was over 200 µM. For the same compound, the Activity (A-375 [24]) was 72.3%, the Activity (A-375 [25]) was 3.05% and the Activity (A-375 [26]) was 10.8%. The Activity (A-375 [27]) was 15%.
